Experimental data taken from ChEMBL document CHEMBL1128562, “1-Phenyl-3-amino-1,2,3,4-tetrahydronaphthalenes and related derivatives as ligands for the neuromodulatory sigma 3 receptor: further structure-activity relationships” (J Med Chem, 1995).

Legend:
[1] = Binding affinity against Sigma receptor type 3 by using [3H]-(-)-H2-PAT as radioligand; settings: Rattus norvegicus
[2] = target: D(3) dopamine receptor (Homo sapiens) (UniProt P35462); experiment: Binding affinity against Dopamine receptor D3 by using [3H]- radioligand
[3] = target: D(2) dopamine receptor (Rattus norvegicus) (UniProt P61169); experiment: Binding affinity against Dopamine receptor D2 by using [3H]- radioligand
Outline: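 D2 competition assay on rat corpus striatum homogenate (30 μg protein) in 10 mM Tris/150 mM NaCl, pH 7.4, at 30 °C for 90 min. Radioligand was 0.065 nM [3H]emonapride (YM-09151); 250 nM (+)-butaclamol defined nonspecific binding. Six to eight test concentrations spanning 0.01–10 000 nM, in triplicate. Sigmoidal-fit IC50 converted to K0.5 via IC50/(1 + L/KD); repeated twice, ± SEM.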

[4] = target: D(1A) dopamine receptor (Rattus norvegicus) (UniProt P18901); experiment: Binding affinity against Dopamine receptor D1 by using [3H]SCH-23390 as radioligand
Outline: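 Rat corpus striatum homogenate (30 μg protein) in 10 mM Tris with 150 mM NaCl, pH 7.4. Incubated 30 min at 30 °C with 0.3 nM [3H]SCH-23390; 300 nM cis-(Z)-flupenthixol defined nonspecific binding. Test ligand at 6–8 concentrations (0.01–10 000 nM) in triplicate, then filtration and scintillation counting. IC50 from sigmoidal fit converted to K0.5 = IC50/(1 + L/KD); assay repeated twice, ± SEM.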

[5] = target: Sigma non-opioid intracellular receptor 1 (Rattus norvegicus) (UniProt Q9R0C9)
[6] = target: D(2) dopamine receptor (Rattus norvegicus) (UniProt P61169)
[7] = target: D(1A) dopamine receptor (Rattus norvegicus) (UniProt P18901)

Chain of D(2) dopamine receptor (Rattus norvegicus) (P61169 whole entry): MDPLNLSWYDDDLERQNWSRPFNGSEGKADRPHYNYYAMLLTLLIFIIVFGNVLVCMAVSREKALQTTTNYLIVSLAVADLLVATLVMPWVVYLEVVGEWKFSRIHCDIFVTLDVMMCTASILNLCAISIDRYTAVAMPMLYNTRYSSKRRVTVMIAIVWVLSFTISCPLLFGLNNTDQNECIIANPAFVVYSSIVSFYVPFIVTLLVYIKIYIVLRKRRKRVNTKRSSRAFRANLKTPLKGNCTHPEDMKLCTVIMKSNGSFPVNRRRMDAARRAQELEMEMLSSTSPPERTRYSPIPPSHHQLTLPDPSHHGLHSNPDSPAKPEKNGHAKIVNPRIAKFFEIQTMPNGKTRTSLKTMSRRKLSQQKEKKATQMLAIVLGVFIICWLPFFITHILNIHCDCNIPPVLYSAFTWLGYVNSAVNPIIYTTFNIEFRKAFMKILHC
Chain of D(3) dopamine receptor (Homo sapiens) (P35462 whole entry, looked up): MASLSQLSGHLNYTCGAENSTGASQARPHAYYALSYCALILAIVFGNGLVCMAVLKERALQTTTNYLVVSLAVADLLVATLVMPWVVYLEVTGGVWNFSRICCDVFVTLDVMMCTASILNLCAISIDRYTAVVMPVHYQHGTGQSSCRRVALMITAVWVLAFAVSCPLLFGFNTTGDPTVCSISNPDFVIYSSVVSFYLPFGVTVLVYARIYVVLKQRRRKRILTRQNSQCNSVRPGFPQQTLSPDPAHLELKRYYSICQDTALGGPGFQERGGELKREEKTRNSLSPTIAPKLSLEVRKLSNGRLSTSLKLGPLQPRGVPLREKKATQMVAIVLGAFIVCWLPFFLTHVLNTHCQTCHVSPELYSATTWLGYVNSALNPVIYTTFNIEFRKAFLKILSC
Chain of D(1A) dopamine receptor (Rattus norvegicus) (P18901 whole entry): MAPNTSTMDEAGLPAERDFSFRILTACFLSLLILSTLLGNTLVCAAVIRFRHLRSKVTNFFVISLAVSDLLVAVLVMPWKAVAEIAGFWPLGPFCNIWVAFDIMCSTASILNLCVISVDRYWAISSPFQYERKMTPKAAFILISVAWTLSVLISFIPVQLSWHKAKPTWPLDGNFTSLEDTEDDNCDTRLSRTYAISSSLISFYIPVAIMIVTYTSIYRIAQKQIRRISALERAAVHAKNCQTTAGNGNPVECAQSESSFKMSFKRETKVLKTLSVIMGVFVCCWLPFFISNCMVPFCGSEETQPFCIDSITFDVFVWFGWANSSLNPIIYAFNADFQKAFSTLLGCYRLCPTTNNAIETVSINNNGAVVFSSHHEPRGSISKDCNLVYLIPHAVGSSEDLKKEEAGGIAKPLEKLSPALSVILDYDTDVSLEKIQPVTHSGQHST
Chain of Sigma non-opioid intracellular receptor 1 (Rattus norvegicus) (Q9R0C9 whole entry): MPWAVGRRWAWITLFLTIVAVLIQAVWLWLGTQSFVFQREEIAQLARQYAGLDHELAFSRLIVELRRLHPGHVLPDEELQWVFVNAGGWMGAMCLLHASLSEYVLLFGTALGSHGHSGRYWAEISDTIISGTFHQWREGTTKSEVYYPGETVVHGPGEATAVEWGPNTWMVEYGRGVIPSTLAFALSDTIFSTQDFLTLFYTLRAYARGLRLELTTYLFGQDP

Row | Compound | Ki 0.5 [1] [µM] | Ki 0.5 [2] [µM] | Ki 0.5 [3] [µM] | Ki 0.5 [4] [µM] | Ki 0.5 [5] [µM] | Ki 0.5 [6] [µM] | Ki 0.5 [7] [µM]
1 | CN(C)[C@@H]1Cc2ccccc2[C@@H](c2ccccc2)C1 (stereo in doubt; (+)-2) | 0.0135 | 1 | > 5 | > 5 |  |  | 
2 | C[N+](C)(C)[C@@H]1Cc2ccccc2[C@@H](c2ccccc2)C1 | 0.035 | > 1 | > 2.5 | > 5 |  |  | 
3 | CN(CCc1ccccc1)[C@@H]1Cc2ccccc2[C@@H](c2ccccc2)C1 | 0.15 |  | 0.37 | 0.054 |  |  | 
4 | CN(C)[C@@H]1Cc2ccccc2[C@H](c2ccccc2)C1 | 0.074 |  |  |  |  |  | 
5 | CN(C)[C@H]1Cc2ccccc2[C@@](C)(c2ccccc2)C1 | 0.0025 | 1 | > 5 | > 2.5 |  |  | 
6 | CN(C)[C@@H]1CCc2ccccc2[C@@H](c2ccccc2)C1 | 0.0218 | 1 | 5 | > 5 |  |  | 
7 | c1ccc(CCCN[C@@H]2Cc3ccccc3[C@@H](c3ccccc3)C2)cc1 | 2.53 |  | 5 | > 5 |  |  | 
8 | CN(C)[C@@H]1CCc2ccccc2[C@H]1c1ccccc1 | 0.98 | > 1 | > 5 | > 5 |  |  | 
9 | CN(C)[C@@H]1Cc2ccccc2[C@@H](c2ccccc2)C1 (stereo in doubt; (-)-2) | 0.0005 | > 1 | > 5 | > 5 |  |  | 
10 | CN(CCCCc1ccccc1)[C@@H]1Cc2ccccc2[C@@H](c2ccccc2)C1 | 0.28 |  | 0.24 | 0.44 |  |  | 
11 | CN[C@@H]1Cc2ccccc2[C@@H](c2ccccc2)C1 | 0.12 | > 1 | > 5 | > 5 |  |  | 
12 | CN(CCCc1ccccc1)[C@@H]1Cc2ccccc2[C@@H](c2ccccc2)C1 | 0.3 |  | 0.54 | 0.38 |  |  | 
13 | CN(C)[C@@H]1Cc2ccccc2[C@@](C)(c2ccccc2)C1 | 0.0182 | > 1 | > 5 | > 5 |  |  | 
14 | c1ccc(CCCCN[C@@H]2Cc3ccccc3[C@@H](c3ccccc3)C2)cc1 | 1.05 |  | 1.6 | 1.53 |  |  | 
15 | CN(C)[C@@H]1CCc2ccccc2[C@@H]1c1ccccc1 | 1.3 | > 1 | > 5 | > 5 |  |  | 
16 | CN(C)[C@H]1CCc2ccccc2[C@H](c2ccccc2)C1 | 0.12 | > 1 | > 5 | > 5 |  |  | 
17 | CN(C)[C@@H]1Cc2ccccc2[C@@H](c2ccccc2)C1 (stereo in doubt; 2) | 0.0011 | 1 | 5 | 2.5 |  |  | 
18 | CN(C)[C@@H]1Cc2cc(Cl)c(O)cc2[C@@H](c2ccccc2)C1 | 0.0003 | 0.3 |  |  | 2 | 0.26 | 0.42
